Experimental findings from ChEMBL document CHEMBL2417436, “Synthesis and biological effects of novel 2-amino-3-(4-chlorobenzoyl)-4-substituted thiophenes as allosteric enhancers of the A1 adenosine receptor” (Eur J Med Chem, 2013) are described below.

Experiment [1] addresses T1, Adenosine receptor A1 (Homo sapiens) (UniProt P30542).
T1 sequence (whole entry): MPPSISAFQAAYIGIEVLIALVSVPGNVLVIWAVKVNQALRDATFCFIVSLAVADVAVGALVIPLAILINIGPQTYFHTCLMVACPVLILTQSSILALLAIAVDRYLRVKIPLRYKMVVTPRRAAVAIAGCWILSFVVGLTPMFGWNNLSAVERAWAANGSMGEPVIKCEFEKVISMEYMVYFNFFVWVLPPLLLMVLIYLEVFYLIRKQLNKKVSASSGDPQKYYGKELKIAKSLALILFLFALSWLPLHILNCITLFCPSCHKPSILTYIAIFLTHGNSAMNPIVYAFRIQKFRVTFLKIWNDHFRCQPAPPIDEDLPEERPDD
As to the kind of experiment: Allosteric enhancement of human adenosine A1 receptor expressed in CHO cells assessed as increase of CCPA Ki at 10 uM after 90 mins by [3H]DPCPX radioligand binding assay. The experiment is classed as cell-based. In a few lines:
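hA1CHO membranes (50 mM Tris-HCl, pH 7.4, adenosine deaminase-treated). [3H]DPCPX 1 nM competed by CCPA (0.01 nM–1 μM) with or without test compound at 10 μM. Triplicate, 90 min at 25 °C. Nonspecific binding taken with 1 μM DPCPX. Filtration, then scintillation counting. Ki by Cheng–Prusoff. Shift = Ki(CCPA)/Ki(CCPA+enhancer). Mean ± SEM, n=3.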

The target of experiment [2] is Adenosine receptor A2a (Homo sapiens) (UniProt P29274). As to the kind of experiment: Displacement of [3H]ZM 241385 from human adenosine A2A receptor expressed in CHO cells at 10 uM after 60 mins by scintillation counting. The experiment is classed as cell-based. In a few lines: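 hA2ACHO membranes in 50 mM Tris HCl, 10 mM MgCl2, pH 7.4, 4 °C for 60 min. [3H]ZM 241385 given as 1 nM in methods and 2 nM in table footnote. Compound at 10 μM from 100-fold DMSO stock, 1% DMSO final. Nonspecific binding with 1 μM ZM 241385. Filtration and scintillation counting. Percent inhibition of control specific binding, ±SEM, n=3.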
Chain of Adenosine receptor A2a (Homo sapiens) (P29274 whole entry): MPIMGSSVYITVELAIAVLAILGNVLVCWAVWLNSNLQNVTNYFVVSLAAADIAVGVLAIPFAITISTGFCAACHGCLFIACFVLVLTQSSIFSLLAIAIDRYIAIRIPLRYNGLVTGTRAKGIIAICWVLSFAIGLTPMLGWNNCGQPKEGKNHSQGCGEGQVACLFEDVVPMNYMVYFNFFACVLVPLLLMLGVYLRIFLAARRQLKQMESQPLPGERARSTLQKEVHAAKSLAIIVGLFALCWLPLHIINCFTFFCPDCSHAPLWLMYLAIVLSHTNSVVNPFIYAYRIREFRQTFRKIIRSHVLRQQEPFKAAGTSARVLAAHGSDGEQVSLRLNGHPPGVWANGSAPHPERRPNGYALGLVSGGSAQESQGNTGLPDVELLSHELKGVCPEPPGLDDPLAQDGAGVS

In experiment [3] the target is T1, Adenosine receptor A1 (Homo sapiens). As to the kind of experiment: Displacement of [3H]DPCPX from human adenosine A1 receptor expressed in CHO cells at 10 uM after 120 mins by scintillation counting.
Experiment [4] concerns the target T2, Adenosine receptor A3 (Homo sapiens) (UniProt P0DMS8).
T2 sequence (whole entry): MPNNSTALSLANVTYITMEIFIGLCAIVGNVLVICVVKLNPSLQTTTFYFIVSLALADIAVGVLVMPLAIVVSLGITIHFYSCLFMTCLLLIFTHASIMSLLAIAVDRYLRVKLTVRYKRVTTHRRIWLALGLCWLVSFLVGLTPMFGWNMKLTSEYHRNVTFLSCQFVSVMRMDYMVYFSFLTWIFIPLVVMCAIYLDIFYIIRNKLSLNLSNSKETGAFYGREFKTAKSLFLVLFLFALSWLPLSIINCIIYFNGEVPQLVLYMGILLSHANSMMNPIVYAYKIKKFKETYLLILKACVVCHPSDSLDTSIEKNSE
As to the kind of experiment: Displacement of [3H]MRE-3008-F20 from human adenosine A3 receptor expressed in CHO cells at 10 uM after 120 mins by scintillation counting.

Experiment [5] concerns the target T1, Adenosine receptor A1 (Homo sapiens). The experiment in a line: Allosteric enhancement of human adenosine A1 receptor expressed in CHO cells assessed as increase of [3H]CCPA Bmax at 10 uM after 90 mins. Type of experiment: cell-based. In a few lines:
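Saturation of [3H]CCPA (0.05–20 nM) on hA1CHO membranes in 50 mM Tris-HCl, pH 7.4, with or without compound at final 10 μM. Triplicate, 25 °C, 90 min. Nonspecific binding defined with 1 μM R-PIA. Filter-bound radioactivity counted. KD and Bmax fitted by weighted nonlinear least squares; Bmax shift versus control. Mean ± SEM, n=3.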

Experiment [6] has the same target. As to the kind of experiment: Allosteric enhancement of human adenosine A1 receptor expressed in CHO cells assessed as inhibition of forskolin-induced cAMP production at 10 uM after 10 mins. The experiment is classed as functional, cell-based. In a few lines:
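Whole hA1CHO cells (10⁶/mL) preincubated 10 min at 37 °C in phosphate buffer with adenosine deaminase (1.0 IU/mL) and Ro 20-1724 (0.5 mM). Compound alone at 10 μM for a further 10 min; forskolin 1 μM for 5 min. TCA stop, ether extraction, cAMP by [3H]-cAMP protein-binding competition assay. Expressed as pmol/10⁶ cells; mean ± SEM, three experiments.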

Experiment [7] shares this target. The experiment in a line: Allosteric enhancement of human adenosine A1 receptor expressed in CHO cells assessed as inhibition of CCPA-induced cAMP production at 100 nM after 10 mins. The experiment is classed as functional, cell-based. In a few lines: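 Intact hA1CHO cells (10⁶/mL) in phosphate buffer with adenosine deaminase 1.0 IU/mL and Ro 20-1724 0.5 mM, preincubated 10 min at 37 °C. Compound 100 nM plus CCPA 1 pM added for 10 min, then forskolin 1 μM for 5 min. Stopped with cold 6% TCA, ether-extracted. cAMP measured by [3H]-cAMP competition with adrenal binding protein (4 °C, 150 min). pmol/10⁶ cells, mean ± SEM of three.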

With `CN(Cc1ccccc1)Cc1c(-c2ccccc2)sc(N)c1C(=O)c1ccc(Cl)cc1`, the fold change (FC) in experiment [1] and in experiment [5] was 1.1 each time. Moreover, the inhibition is 3% in experiment [2]; 1% in experiment [3]; 6% in experiment [4]; 4% in experiment [6]; 11% in experiment [7].
As for `COc1ccc2c(c1)cc1n2CCN(Cc2csc(N)c2C(=O)c2ccc(Cl)cc2)C1`, the fold change (FC) is 3.7 in experiment [1] and 4.8 in experiment [5]. In addition, the inhibition in experiment [2] stood at 0%; in experiment [3] it was 1%; in experiment [4], 6%; in experiment [6], 43%; in experiment [7] it was 41%.
Consider `Cc1cccc2c1OC1(CCN(Cc3csc(N)c3C(=O)c3ccc(Cl)cc3)CC1)O2`, for which the fold change (FC) in experiment [1] came out at 4.9; in experiment [5], 5. The inhibition turned out to be 1% in experiment [2]; 2% in experiment [3]; 5% in experiment [4]; 46% in experiment [6]; 47% in experiment [7].
As to `Nc1scc(CN2CCN3c4ccc(Cl)cc4CC3C2)c1C(=O)c1ccc(Cl)cc1` (stereo not drawn), the fold change (FC) in experiment [1] worked out at 1.1; in experiment [5], 1.2. For the same compound, the inhibition in experiment [2] was 4%; in experiment [3], 1%; in experiment [4] it was 1%; in experiment [6], 7%; in experiment [7] it was 11%.
Turning to `Nc1scc(CN2CCn3c(cc4cc(Cl)ccc43)C2)c1C(=O)c1ccc(Cl)cc1`, the fold change (FC) in experiment [1] was found to be 6.9; in experiment [5] it was 7.4. The inhibition in experiment [2] was determined as 0%; in experiment [3], 4%; in experiment [4] it was 4%; in experiment [6], 64%; in experiment [7], 60%.
Turning to `CN(Cc1csc(N)c1C(=O)c1ccc(Cl)cc1)c1ccc(Cl)cc1`, the results for the fold change (FC) in experiment [1] and in experiment [5] were 2.2 and 2.5, respectively. For the same compound, the inhibition came to 0% in experiment [2]; 8% in experiment [3]; 12% in experiment [4]; 22% in experiment [6]; 21% in experiment [7].
Regarding `CCCCN(C)Cc1c(-c2ccccc2)sc(N)c1C(=O)c1ccc(Cl)cc1`, the fold change (FC) in experiment [1] and in experiment [5] was 1.1 each time. Besides, the inhibition in experiment [2] is 1%; in experiment [3], 1%; in experiment [4], 5%; in experiment [6] it was 5%; in experiment [7], 12%.
For the compound `CCN(CC)Cc1c(-c2ccccc2)sc(N)c1C(=O)c1ccc(Cl)cc1`, the fold change (FC) in experiment [1] worked out at 2.4; in experiment [5], 2.8. Also, the inhibition was found to be 5% in experiment [2]; 1% in experiment [3]; 9% in experiment [4]; 25% in experiment [6]; 27% in experiment [7].
Take `Nc1scc(CN2CCN3c4ccccc4CC3C2)c1C(=O)c1ccc(Cl)cc1` (stereo not drawn): the fold change (FC) in experiment [1] stood at 7.6; in experiment [5] it was 8.1. Further, the inhibition in experiment [2] was found to be 3%; in experiment [3], 0%; in experiment [4], 5%; in experiment [6] it was 71%; in experiment [7], 72%.
Take `CCN(Cc1csc(N)c1C(=O)c1ccc(Cl)cc1)c1ccccc1`: the results for the fold change (FC) in experiment [1] and in experiment [5] were 1.9 and 2.3, respectively. The inhibition came out at 0% in experiment [2]; 0% in experiment [3]; 11% in experiment [4]; 19% in experiment [6]; 18% in experiment [7].
As to `Nc1scc(CN2CCC3(CC2)Oc2cccc(F)c2O3)c1C(=O)c1ccc(Cl)cc1`, the fold change (FC) was found to be 6.3 in experiment [1] and 6.5 in experiment [5]. The inhibition was 1% in experiment [2]; 1% in experiment [3]; 7% in experiment [4]; 56% in experiment [6]; 52% in experiment [7].
For the compound `Cn1c2c(c3ccccc31)CN(Cc1csc(N)c1C(=O)c1ccc(Cl)cc1)CC2`, the fold change (FC) in experiment [1] was 2.9; in experiment [5] it was 3.1. Further, the inhibition worked out at 1% in experiment [2]; 2% in experiment [3]; 2% in experiment [4]; 28% in experiment [6]; 27% in experiment [7].
Take `Nc1scc(CSc2ccccc2)c1C(=O)c1ccc(Cl)cc1`: the fold change (FC) in experiment [1] worked out at 2; in experiment [5] it was 2.2. Moreover, the inhibition in experiment [2] was found to be 1%; in experiment [3], 1%; in experiment [4], 5%; in experiment [6], 18%; in experiment [7], 21%.
Regarding `CCCN(CCC)Cc1csc(N)c1C(=O)c1ccc(Cl)cc1`, the fold change (FC) in experiment [1] came out at 1.1; in experiment [5], 1.2. For the same compound, the inhibition in experiment [2] came to 0%; in experiment [3] it was 4%; in experiment [4], 5%; in experiment [6] it was 9%; in experiment [7] it was 10%.
`CN(Cc1csc(N)c1C(=O)c1ccc(Cl)cc1)c1ccccc1`: the fold change (FC) in experiment [1] amounted to 2.2; in experiment [5], 2.4. For the same compound, the inhibition in experiment [2] was found to be 1%; in experiment [3], 1%; in experiment [4] it was 9%; in experiment [6] it was 18%; in experiment [7], 16%.
Take `Nc1sc(-c2ccccc2)c(CN2CCCCC2)c1C(=O)c1ccc(Cl)cc1`: the fold change (FC) came out at 2.7 in experiment [1] and 2.9 in experiment [5]. In addition, the inhibition stood at 1% in experiment [2]; 1% in experiment [3]; 7% in experiment [4]; 24% in experiment [6]; 22% in experiment [7].
For the compound `Nc1scc(CN2CCc3[nH]c4ccccc4c3C2)c1C(=O)c1ccc(Cl)cc1`, the fold change (FC) in experiment [1] and in experiment [5] was 1 in each case. Also, the inhibition was 1% in experiment [2]; 0% in experiment [3]; 1% in experiment [4]; 3% in experiment [6]; 11% in experiment [7].
As to `CC(C)(C)c1ccc2c(c1)OC1(CCN(Cc3csc(N)c3C(=O)c3ccc(Cl)cc3)CC1)O2`, the figures for the fold change (FC) in experiment [1] and in experiment [5] were 6 and 6.3, respectively. Also, the inhibition was determined as 0% in experiment [2]; 1% in experiment [3]; 12% in experiment [4]; 51% in experiment [6]; 55% in experiment [7].
With `Nc1scc(CN2CCc3[nH]c4ccc(Cl)cc4c3C2)c1C(=O)c1ccc(Cl)cc1`, the fold change (FC) amounted to 1.1 in experiment [1] and 1.2 in experiment [5]. In addition, the inhibition in experiment [2] stood at 1%; in experiment [3] it was 2%; in experiment [4], 1%; in experiment [6], 8%; in experiment [7] it was 13%.
